The values below come from ChEMBL document CHEMBL2396559, “Synthesis and preliminary biological evaluation of a compound library of triazolylcyclitols” (2013).

In test [1] the test system is Candida parapsilosis. Briefly: Antifungal activity against Candida parapsilosis ATCC 22919 assessed as growth inhibition at 10 mg/mL by bioautographic agar overlay method. The format is functional, organism-based. In outline: (§1)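 Samples at 10 mg/mL spotted on silica gel TLC plates, overlaid with a thin Sabouraud agar film inoculated 50:1 with fresh-culture suspension at 10^6 cells or spores/mL. Incubation time and conditions were set per fungus. Growth-free zones around spots scored qualitatively. Same plate carried DMSO 1% negative control plus amphotericin B and ketoconazol controls.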

The subject of test [2] is Splenic lymphocyte. The experiment in a line: Immunosuppressive activity against C57Bl/6 mouse splenic lymphocytes assessed as cell viability at 200 nM after 72 hrs by MTT assay. The format is functional. The method, boiled down:
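Spleens from male 18-week-old C57Bl/6 mice were teased through a strainer, washed in RPMI and resuspended in RPMI with 10% FBS. Cells were counted by trypan blue and cultured in triplicate at 37 °C for 72 h with vehicle (medium, 0.1% DMSO), 10% DMSO or compound at 200 nM. MTT was added for 2 h, formazan dissolved in DMSO and read at 570 nm. Viability taken as % of vehicle after blank subtraction. Three animals.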
(Formazan colour is commonly taken as a measure of viable cells.)

In test [3] the test system is Trichophyton rubrum. Briefly: Antifungal activity against Trichophyton rubrum ATCC 28188 assessed as growth inhibition at 10 mg/mL by bioautographic agar overlay method. It counts as functional, organism-based. The method, boiled down:
as §1

Test [4] has as its system Candida albicans. Briefly: Antifungal activity against Candida albicans ATCC 90022 assessed as growth inhibition at 10 mg/mL by bioautographic agar overlay method. The format is functional, organism-based. The method, boiled down:
as §1

A short description of test [5]: Immunosuppressive activity against C57Bl/6 mouse splenic lymphocytes assessed as concanavalin A-induced cell proliferation at > 0.002 nM incubated for 1 hr prior to concanavalin A challenge measured after 48 hrs by resazurin reduction assay relative to control. It counts as functional, Splenic lymphocyte. On the set-up: scale not given: the % may be the effect or the level left. The method, boiled down: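 Splenocytes from male C57Bl/6 mice were plated at 1×10^6 cells/mL, 37 °C, 5% CO2. Compounds at 0.002–200 nM were added for 1 h, then cells were incubated with or without concanavalin A (0.5 µg/mL) for 48 h. Resazurin 0.01% was added for 24 h, then OD read at 570 and 600 nm and proliferation taken as the difference. Compared with ConA plus vehicle. Three animals in triplicate.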
In general terms: Resazurin is reduced to fluorescent resorufin, in cell work by metabolically active cells.

The test system of test [6] is Cryptococcus neoformans. The experiment in a line: Antifungal activity against Cryptococcus neoformans ATCC 14116 assessed as growth inhibition at 10 mg/mL by bioautographic agar overlay method. It counts as functional, organism-based. In outline:
as §1

Test [7] deals with Trichophyton mentagrophytes. Briefly: Antifungal activity against Trichophyton mentagrophytes ATCC 9533 assessed as growth inhibition at 10 mg/mL by bioautographic agar overlay method. The format is functional, organism-based. The method, boiled down:
as §1

Test [8] concerns Nakaseomyces glabratus. The experiment in a line: Antifungal activity against Candida glabrata ATCC 15126 assessed as growth inhibition at 10 mg/mL by bioautographic agar overlay method. The format is functional, organism-based. In outline:
as §1

The subject of test [9] is Nannizzia gypsea. Briefly: Antifungal activity against Microsporum gypseum ATCC 24102 assessed as growth inhibition at 10 mg/mL by bioautographic agar overlay method. It counts as functional, organism-based. The method, boiled down:
as §1

Active and inactive are the calls of the source. The rule behind the calls is not given here.

Consider `O[C@H]1[C@H](O)[C@H](n2cc(-c3cccc(-c4cn([C@H]5C=C(Br)[C@@H](O)[C@@H](O)[C@@H]5O)nn4)c3)nn2)C=C(Br)[C@H]1O` (mixture of isomers), for which the “growth inhibition (GI)” value in test [1], in [3], in test [4], in test [6] and in test [9] was “inactive” throughout. Further, the result in test [2] was inactive. The Activity entry in [5] is on record as “<=30%”. The “growth inhibition (GI)” value in test [7] and in test [8] was “Active” throughout.
Consider `C#Cc1cccc(-c2cn([C@H]3C=C(Br)[C@@H](O)[C@@H](O)[C@@H]3O)nn2)c1`, for which the “growth inhibition (GI)” value in test [1], in test [3], in test [4], in [6], in [7] and in test [8] was “inactive” throughout. In addition, the “growth inhibition (GI)” value in [9] was “inactive”. In test [2], the result was inactive. Moreover, the Activity result in test [5] was “<=30%”.
In the case of `O[C@H]1[C@H](O)[C@H](n2cc(-c3ccc(-c4cn([C@@H]5C=C(Br)[C@@H](O)[C@@H](O)[C@@H]5O)nn4)cc3)nn2)C=C(Br)[C@H]1O`, in [1], the “growth inhibition (GI)” value is “Active”. Moreover, the result in test [2] was inactive. For the same compound, the “growth inhibition (GI)” value in [3], in test [4], in [6], in [7], in test [8] and in test [9] was “inactive” throughout. The Activity entry in test [5] is “<=30%”.
For the compound `C#Cc1cccc(-c2cn([C@@H]3C=C(Br)[C@@H](O)[C@@H](O)[C@@H]3O)nn2)c1`, in test [1], the “growth inhibition (GI)” value is “Active”. Besides, in test [2], the outcome was inactive. Further, the “growth inhibition (GI)” value in test [3], in [4], in [6], in test [7], in test [8] and in [9] was “inactive” each time. Further, the Activity entry in test [5] is listed as “<=30%”.
Consider `O[C@H]1[C@H](O)[C@H](n2cc(-c3cccc(-c4cn([C@@H]5C=C(Br)[C@@H](O)[C@@H](O)[C@@H]5O)nn4)c3)nn2)C=C(Br)[C@H]1O`, for which the “growth inhibition (GI)” value in [1], in test [3], in test [4], in [6], in test [7] and in [8] was “inactive” in each case. Moreover, in test [9], the “growth inhibition (GI)” value is “inactive”. Also, the result in test [2] was inactive. In addition, in [5], the Activity entry was “<=30%”.
For the compound `O[C@H]1[C@H](O)[C@H](n2cc(-c3ccc(-c4cn([C@H]5C=C(Br)[C@@H](O)[C@@H](O)[C@@H]5O)nn4)cc3)nn2)C=C(Br)[C@H]1O` (mixture of isomers), the “growth inhibition (GI)” value in [1], in test [3], in test [4], in test [6], in test [7] and in test [8] was “inactive” throughout. For the same compound, the “growth inhibition (GI)” value in [9] is “inactive”. Moreover, the result in test [2] was inactive. Besides, the Activity entry in [5] was “<=30%”.
As for `O[C@H]1[C@H](O)[C@@H](n2cc(-c3cccc(-c4cn([C@H]5C=C(Br)[C@@H](O)[C@@H](O)[C@@H]5O)nn4)c3)nn2)C=C(Br)[C@H]1O`, the “growth inhibition (GI)” value in test [1], in test [3], in test [4], in test [6], in test [7] and in [8] was “inactive” throughout. Further, in test [9], the “growth inhibition (GI)” value was “inactive”. Moreover, the outcome in test [2] was inactive. Moreover, the Activity entry in test [5] is recorded as “<=30%”.
Regarding `O[C@H]1[C@H](O)[C@@H](n2cc(-c3ccc(-c4cn([C@H]5C=C(Br)[C@@H](O)[C@@H](O)[C@@H]5O)nn4)cc3)nn2)C=C(Br)[C@H]1O`, the “growth inhibition (GI)” value in test [1], in test [4], in [6], in [7] and in [8] was “inactive” each time. Besides, the result in test [2] was inactive. The “growth inhibition (GI)” value in test [3] and in [9] was “Active” in each case. Also, in test [5], the Activity entry is on record as “<=30%”.
For `C#Cc1ccc(-c2cn([C@@H]3C=C(Br)[C@@H](O)[C@@H](O)[C@@H]3O)nn2)cc1`, in [1], the “growth inhibition (GI)” value was “Active”. Besides, the outcome in [2] was inactive. Besides, the “growth inhibition (GI)” value in test [3], in test [4], in test [6], in test [7], in test [8] and in test [9] was “inactive” each time. The Activity entry in test [5] was “<=30%”.
As to `C#Cc1ccc(-c2cn([C@H]3C=C(Br)[C@@H](O)[C@@H](O)[C@@H]3O)nn2)cc1`, the “growth inhibition (GI)” value in test [1], in test [3], in test [4], in [6], in [7] and in [8] was “inactive” in each case. Further, the “growth inhibition (GI)” value in test [9] was “inactive”. For the same compound, the outcome in [2] was inactive. In addition, the Activity result in test [5] is listed as “<=30%”.
